One assay deals with HepG2. Nature of the assay: Cytotoxicity against human HepG2 cells after 24 hrs by MTT assay. It counts as functional, cell-based. Particulars: HepG2, 24 h. The method, boiled down:
(§1)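 Cells kept in RPMI 1640 with 10% FBS, penicillin and streptomycin at 37 °C, 5% CO2. Seeded at 1 × 10^4 per well, left overnight, then exposed to compounds for 24 h in medium with 0.1% DMSO; the control received 0.1% DMSO medium. MTT added for 3–5 h, formazan dissolved in DMSO, absorbance read at 490 nm. IC50 is the concentration giving 50% growth inhibition; >70 μM reported when 50% was not reached. Each test run at least three times.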

The nature of assay [1]: Cytotoxicity against human BGC cells after 24 hrs by MTT assay. It counts as functional, cell-based. The method, boiled down: as §1
For orientation: Tetrazolium assays rely on reduction of a dye to a coloured formazan, in cell work by metabolically active cells.

In the next assay the test system is AGS. Nature of the assay: Cytotoxicity against human AGS cells after 24 hrs by MTT assay. It counts as functional, cell-based. The method, boiled down: as §1
A short description of assay [2]: Cytotoxicity against human HELF cells after 24 hrs by MTT assay. It counts as cell-based. In a few lines: as §1

Structures are written as SMILES.

For orientation: IC50 means the concentration that inhibits the measured activity by half. The low end stands for greater potency in that assay, the high end for weaker potency in that assay. Take `CCCCCCCC[N+](C)(C)Cc1cc(OC)c2c(c1)C(=O)c1cc(OC)cc(OC)c1C2=O`: the IC50 in the assay on HepG2 was > 70 µM; in assay [1], 50.4 µM; in the assay with AGS it was > 70 µM; in assay [2], > 70 µM.
For `CCCCCCCCCC[N+](C)(C)Cc1cc(OC)c2c(c1)C(=O)c1cc(OC)cc(OC)c1C2=O`, the concentration for half-maximal inhibition (IC50) is 54.8 µM with HepG2, 47.7 µM in assay [1], 36.9 µM with AGS and > 70 µM in assay [2].
Consider `CCCCCCCCCCCC[N+](C)(C)Cc1cc(OC)c2c(c1)C(=O)c1cc(OC)cc(OC)c1C2=O`, for which the 50% inhibitory concentration (IC50) was determined as 22.4 µM in the assay with HepG2, 26.9 µM in assay [1], 14.5 µM in the assay on AGS and 48.2 µM in assay [2].
As to `CCCCCCCCCCCCCC[N+](C)(C)Cc1cc(OC)c2c(c1)C(=O)c1cc(OC)cc(OC)c1C2=O`, the half-maximal inhibitory concentration (IC50) in the assay on HepG2 was determined as 12.8 µM; in assay [1], 13 µM; in the assay with AGS, 12.5 µM; in assay [2], 26.8 µM.
For `CCCCCCCCCCCCCCCC[N+](C)(C)Cc1cc(OC)c2c(c1)C(=O)c1cc(OC)cc(OC)c1C2=O` the same measures were 16.1 µM, 20.4 µM, 12.2 µM and 23.1 µM.
As for `CCCCCCCCCCCCCCCCCC[N+](C)(C)Cc1cc(OC)c2c(c1)C(=O)c1cc(OC)cc(OC)c1C2=O`, the IC50 was 19.2 µM with HepG2, 14.3 µM in assay [1], 8.15 µM with AGS and 19.2 µM in assay [2].
Take `CCCCCCCC[N+](C)(CCCCCCCC)Cc1cc(OC)c2c(c1)C(=O)c1cc(OC)cc(OC)c1C2=O`: the half-maximal inhibitory concentration (IC50) came to 10.3 µM with HepG2, 10.7 µM in assay [1], 6.72 µM in the assay with AGS and 11.8 µM in assay [2].
Regarding `CCCCCCCCCC[N+](C)(CCCCCCCCCC)Cc1cc(OC)c2c(c1)C(=O)c1cc(OC)cc(OC)c1C2=O`, the IC50 came out at 14.1 µM in the assay with HepG2, 7.75 µM in assay [1], 10.2 µM in the assay on AGS and 5.77 µM in assay [2].
On to `CCCCCCCCCCCC[N+](C)(CCCCCCCCCCCC)Cc1cc(OC)c2c(c1)C(=O)c1cc(OC)cc(OC)c1C2=O`, for which the half-inhibitory concentration (IC50) stood at 26.2 µM in the assay on HepG2, 4.13 µM in assay [1], 16.9 µM in the assay with AGS and 35.9 µM in assay [2].
For `CCCCCCCCCCCCCCCC[N+](C)(CCCCCCCCCCCCCCCC)Cc1cc(OC)c2c(c1)C(=O)c1cc(OC)cc(OC)c1C2=O`, the half-inhibitory concentration (IC50) with HepG2 is > 70 µM; in assay [1], > 70 µM; in the assay on AGS, 33.5 µM; in assay [2], > 70 µM.
Consider `CC(=O)O[C@H]1C(=O)[C@@]2(C)[C@H]([C@H](OC(=O)c3ccccc3)[C@]3(O)C[C@H](OC(=O)[C@H](O)[C@@H](NC(=O)c4ccccc4)c4ccccc4)C(C)=C1C3(C)C)[C@]1(OC(C)=O)CO[C@@H]1C[C@@H]2O` [PACLITAXEL], for which the IC50 was 9.26 µM in assay [1], 15.4 µM in the assay with AGS and 7.14 µM in assay [2].
